Measured values from different studies.
Lines come from different studies, so protocols differ.
Organism: Enterococcus faecium

Structure (SMILES) | test | system | conditions | measurement | value
O=C(O)CCc1ccc(Oc2ccc(-c3noc(-c4ccc(O)cc4)n3)cc2)cc1 | microbial growth, broth dilution |  | 24 h | MIC | > 32 µg/mL
O=C(N[C@H](CO)[C@H](O)c1ccc([N+](=O)[O-])cc1)C(Cl)Cl | microbial growth, broth dilution | VRE |  | MIC | 3.9 µg/mL
CNC(=O)c1cc(Oc2ccc(NC(=O)Nc3ccc(Cl)c(C(F)(F)F)c3)cc2)ccn1 | microbial growth |  |  | MIC | > 100 µM
CC(=O)OCc1cccc(-n2c(/C=C/c3ccc(C#N)cc3)nc3ccccc3c2=O)c1 | microbial growth, broth dilution | NCTC7171 |  | MIC | > 128 µg/mL
Cc1cc(/C=C2\Sc3ccccc3N2CCCN2CCC(C)CC2)c2ccccc2[n+]1C.[I-] | microbial killing | ATCC700221 |  | MBC | > 64 µg/mL
O=c1c2cnccc2nc(/C=C/c2ccc(Cl)cc2)n1-c1cccc(O)c1 | microbial growth, broth dilution | NCTC7171 |  | MIC | > 128 µg/mL
CC1CCN(CCCN2/C(=C/c3cc[n+](C)c4ccccc34)Sc3ccccc32)CC1.[I-] | microbial killing | ATCC700221 |  | MBC | 128 µg/mL
CN(C)CCc1ccc(Oc2ccc(-c3noc(-c4ccc(O)cc4)n3)cc2)cc1 | microbial growth, broth dilution |  | 24 h | MIC | 4 µg/mL
O=C(Nc1ccc2c(c1)OC(F)(F)O2)Nc1ccc(Cl)c(C(F)(F)F)c1 | microbial growth |  |  | MIC | 1 µM
O=C(O)c1cccc(-n2c(/C=C/c3ccc(F)c(Cl)c3)nc3ccccc3c2=O)c1 | microbial growth, broth dilution | NCTC7171 |  | MIC | > 128 µg/mL
O=C(O)COc1ccc(Oc2ccc(-c3noc(-c4ccc(O)cc4)n3)cc2)cc1 | microbial growth, broth dilution |  | 24 h | MIC | > 32 µg/mL
